We go through eight compounds from ChEMBL document CHEMBL1146338, “Synthesis and antioxidant activity evaluation of new 7-aryl or 7-heteroarylamino-2,3-dimethylbenzo[b]thiophenes obtained by Buchwald-Hartwig C-N cross-coupling” (Bioorg Med Chem, 2007).

Values after ≈ are worked out from the molar mass of the structure shown.

Assay [1] is described as follows: Antioxidant activity assessed as inhibition of lipid peroxidation at 0.250 g/L after 2 hrs by beta carotene bleaching method. The class given is functional. In a few lines:
(§1)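 β-Carotene linoleate emulsion (β-carotene dissolved in chloroform) incubated with compound at 50 C in a water bath. A470 read at time zero, then every 20 min until the control lost colour; a blank without β-carotene was subtracted. Activity = (β-carotene after 2 h / initial β-carotene) × 100. Triplicate means; EC50 taken from the activity % versus concentration plot.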

Assay [2] has as its system Radical scavenging activity. Description: Antioxidant activity assessed as DPPH radical scavenging activity at 0.0156 g/L. The class given is functional. In a few lines: (§2)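 Compound in methanol (0.3 mL, various concentrations) mixed with methanolic DPPH ([…] stock, 2.7 mL), shaken and held 60 min in the dark. Absorbance read at 517 nm. %RSA = [(ADPPH − AS)/ADPPH] × 100. Means of three independent samples. EC50 (50% scavenging) taken from the plot of %RSA against concentration; BHA and BHT as standards.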
On the technique in general: The DPPH test is a chemical assay of radical scavenging.

Assay [3] concerns Radical scavenging activity. Description: Antioxidant activity assessed as DPPH radical scavenging activity at 0.250 g/L. The class given is functional. In a few lines:
as §2

Assay [4] relates to Erythrocyte. As to the kind of experiment: Inhibition of AAPH-induced ram erythrocyte hemolysis at 0.250 g/L. The format is functional. Particulars: Ovis aries. In a few lines:
(§3)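 Erythrocytes from a male ram (churra galega transmontana) washed three times in 10 mM PBS pH 7.4. A 20% suspension combined with 200 mM AAPH in PBS and methanolic compound at different concentrations, shaken gently 3 h at 37 C. Diluted with PBS, centrifuged, supernatant A540 read. % inhibition set against the AAPH control without compound. Triplicate means; EC50 from the plot; L-ascorbic acid as standard.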

The subject of assay [5] is Radical scavenging activity. Description: Antioxidant activity assessed as DPPH radical scavenging activity at 0.0312 g/L. The class given is functional. In a few lines: as §2
For assay [6], the system named is Erythrocyte. As to the kind of experiment: Inhibition of AAPH-induced ram erythrocyte hemolysis at 0.0625 g/L. The class given is functional. Particulars: Ovis aries. In a few lines: as §3
Assay [7] has as its system Radical scavenging activity. As to the kind of experiment: Antioxidant activity assessed as DPPH radical scavenging activity at 0.125 g/L. The class given is functional. The method, boiled down:
as §2

Assay [8] is described as follows: Antioxidant activity assessed as reduction of ferric cyanide complex by reducing power assay. The format is functional. In a few lines:
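Oyaizu method: methanolic compound at various concentrations mixed with sodium phosphate buffer (200 mmol/L, pH 6.6) and 1% potassium ferricyanide, held 20 min at 50 C. 10% TCA added, then centrifuged. Supernatant diluted with water, 0.1% FeCl3 added, A700 read. Triplicate means; EC50 = concentration giving absorbance 0.5, from the A700 versus concentration plot. Standards: BHA, BHT, ascorbic acid.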

In assay [9] the test system is Erythrocyte. Description: Inhibition of AAPH-induced ram erythrocyte hemolysis at 0.125 g/L. Particulars: Ovis aries. The class given is functional. In a few lines:
as §3

Assay [10] relates to Erythrocyte. Description: Inhibition of AAPH-induced ram erythrocyte hemolysis. Particulars: Ovis aries. The class given is functional, cell-based. In a few lines: as §3
Assay [11] relates to Radical scavenging activity. As to the kind of experiment: Antioxidant activity assessed as DPPH radical scavenging activity at 0.0625 g/L. The format is functional. The method, boiled down: as §2
Assay [12] is described as follows: Antioxidant activity assessed as inhibition of lipid peroxidation at 0.0312 g/L after 2 hrs by beta carotene bleaching method. The format is functional. In a few lines: as §1
The nature of assay [13]: Antioxidant activity assessed as inhibition of lipid peroxidation at 0.0156 g/L after 2 hrs by beta carotene bleaching method. The format is functional. In a few lines: as §1
A short description of assay [14]: Antioxidant activity assessed as inhibition of lipid peroxidation at 0.0625 g/L after 2 hrs by beta carotene bleaching method. The class given is functional. The method, boiled down: as §1
Assay [15] can be described thus: Antioxidant activity assessed as inhibition of lipid peroxidation at 0.125 g/L after 2 hrs by beta carotene bleaching method. The class given is functional. In a few lines:
as §1

For assay [16], the system named is Radical scavenging activity. Description: Antioxidant activity assessed as DPPH radical scavenging activity. The class given is functional. The method, boiled down:
as §2

Assay [17] in a line: Antioxidant activity assessed as inhibition of lipid peroxidation after 2 hrs by beta carotene bleaching method. The class given is functional. The method, boiled down:
as §1

Assay [18] concerns Erythrocyte. As to the kind of experiment: Inhibition of AAPH-induced ram erythrocyte hemolysis at 0.0312 g/L. The format is functional. Particulars: Ovis aries. In a few lines: as §3
In assay [19] the test system is Erythrocyte. As to the kind of experiment: Inhibition of AAPH-induced ram erythrocyte hemolysis at 0.0156 g/L. The format is functional. Particulars: Ovis aries. In a few lines: as §3
Assay [20] in a line: Antioxidant activity assessed as inhibition of lipid peroxidation at 2 g/L after 2 hrs by beta carotene bleaching method. The format is functional. The method, boiled down:
as §1

Assay [21] concerns Erythrocyte. As to the kind of experiment: Inhibition of AAPH-induced ram erythrocyte hemolysis at 1 g/L. The class given is functional. Particulars: Ovis aries. In a few lines: as §3

For `Cc1sc2c(Nc3ccc(C#N)cc3)cccc2c1C`, the inhibition – broadly, the relative decrease from the control value, in per cent – is 79.6% in [1]; 67.3% in assay [12]; 49.6% in assay [13]; 69% in assay [14]; 71% in [15]. The Activity is 0% in assay [2]; 3.1% in assay [3]; 0% in [5]; 0.5% in [7]; 0% in assay [11]. At 250 µg/mL the inhibition in the assay with Erythrocyte [4] was 66.4%. Besides, 62.5 µg/mL produced 62.1% inhibition in the assay with Erythrocyte [6]. The concentration giving a half-maximal response (EC50) – broadly, the concentration that produces a half-maximal response – in [8] was more than 250 µg/mL; in the assay with Erythrocyte [10] it was 18 µg/mL (≈ 64.7 µM); in assay [16], more than 250 µg/mL; in assay [17], 16 µg/mL (≈ 57.5 µM). This compound also had an inhibition at 125 µg/mL in the assay on Erythrocyte [9] of 62.6%. In the assay with Erythrocyte [18], this compound registered an inhibition at 31.2 µg/mL of 59.4%. In the assay with Erythrocyte [19], this compound gave an inhibition at 15.6 µg/mL of 48.3%.

In the case of `Cc1sc2c(Nc3cccnc3)cccc2c1C`, the inhibition came to 86.2% in assay [1]; 65.4% in assay [12]; 48.1% in assay [13]; 70.9% in assay [14]; 76.1% in [15]. The Activity in assay [2] was 2.5%; in assay [3], 15.5%; in assay [5], 2.8%; in [7], 9%; in [11], 5.5%. Also, testing at 250 µg/mL in the assay on Erythrocyte [4] gave an inhibition of 74.1%. For the same compound, the inhibition at 62.5 µg/mL in the assay on Erythrocyte [6] turned out to be 66.9%. The EC50 is more than 250 µg/mL in assay [8], 24.1 µg/mL (≈ 94.7 µM) in the assay on Erythrocyte [10], more than 250 µg/mL in assay [16] and 17.3 µg/mL (≈ 68 µM) in assay [17]. In the assay with Erythrocyte [9], the inhibition at 125 µg/mL amounted to 69.3%. In the assay with Erythrocyte [18], this compound had an inhibition at 31.2 µg/mL of 56.8%. Also, at 15.6 µg/mL the inhibition with Erythrocyte [19] was 41.8%.

In the case of `COc1cccc(Nc2cccc3c(C)c(C)sc23)c1`, the inhibition in [1] amounted to 84.8%; in assay [12], 62.9%; in assay [13] it was 56.8%; in assay [14] it was 68.9%; in assay [15] it was 82.6%. For the same compound, the Activity in assay [2] was determined as 7.9%; in [3] it was 28.4%; in assay [5] it was 13.4%; in [7], 22.2%; in assay [11] it was 13.5%. Moreover, testing at 250 µg/mL in the assay on Erythrocyte [4] gave an inhibition of 66.7%. Testing at 62.5 µg/mL in the assay on Erythrocyte [6] gave an inhibition of 58%. The EC50 in assay [8] was 98.7 µg/mL (≈ 348 µM); with Erythrocyte [10], 44.2 µg/mL (≈ 156 µM); in assay [16], more than 250 µg/mL; in [17] it was 13.7 µg/mL (≈ 48.3 µM). This compound also gave an inhibition at 125 µg/mL with Erythrocyte [9] of 63.1%. For the same compound, in the assay with Erythrocyte [18], 31.2 µg/mL produced 44.3% inhibition. The inhibition at 15.6 µg/mL with Erythrocyte [19] turned out to be 40.3%.

For the compound `CC(C)(C)c1cc(O)ccc1O`, the inhibition in assay [20] was determined as 82.2%.

`COc1ccc(Nc2cccc3c(C)c(C)sc23)cc1OC`: the inhibition in assay [1] was found to be 100%; in assay [12], 91.4%; in assay [13] it was 89.3%; in [14], 100%; in [15], 100%. Moreover, the Activity in assay [2] was 47.3%; in assay [3], 94.7%; in [5], 72.4%; in assay [7], 92.1%; in assay [11], 86.9%. Also, testing at 250 µg/mL in the assay with Erythrocyte [4] gave an inhibition of 62.9%. In addition, the inhibition at 62.5 µg/mL in the assay with Erythrocyte [6] was found to be 61.2%. The EC50 came to 22.7 µg/mL (≈ 72.4 µM) in assay [8], 18.9 µg/mL (≈ 60.3 µM) in the assay on Erythrocyte [10], 17.3 µg/mL (≈ 55.2 µM) in [16] and 8.73 µg/mL (≈ 27.9 µM) in [17]. In the assay with Erythrocyte [9], this compound had an inhibition at 125 µg/mL of 62.1%. This compound displayed an inhibition at 31.2 µg/mL in the assay with Erythrocyte [18] of 58.3%. Besides, in the assay on Erythrocyte [19], the inhibition at 15.6 µg/mL stood at 47.8%.

Take `Cc1sc2c(Nc3ccccn3)cccc2c1C`: the inhibition was found to be 47.2% in [1]; 42.9% in assay [12]; 40.7% in assay [13]; 45.8% in assay [14]; 45.9% in assay [15]. In addition, the Activity in assay [2] turned out to be 0.4%; in [3], 9%; in [5], 2.6%; in assay [7] it was 8.8%; in [11] it was 4.9%. This compound yielded an inhibition at 250 µg/mL with Erythrocyte [4] of 69.5%. This compound displayed an inhibition at 62.5 µg/mL in the assay with Erythrocyte [6] of 53%. Also, the half-maximal effective concentration (EC50) is more than 250 µg/mL in assay [8], 51.4 µg/mL (≈ 202 µM) in the assay with Erythrocyte [10], more than 250 µg/mL in assay [16] and more than 250 µg/mL in assay [17]. Moreover, testing at 125 µg/mL with Erythrocyte [9] gave an inhibition of 64.6%. At 31.2 µg/mL the inhibition with Erythrocyte [18] was 44.5%. The compound also gave an inhibition at 15.6 µg/mL with Erythrocyte [19] of 38.4%.

As to `COc1ccc(Nc2cccc3c(C)c(C)sc23)cc1`, the inhibition turned out to be 100% in assay [1]; 96.8% in assay [12]; 92.3% in [13]; 99.7% in assay [14]; 100% in assay [15]. Also, the Activity stood at 55.8% in [2]; 93.3% in assay [3]; 85.8% in assay [5]; 91.1% in assay [7]; 88.4% in [11]. This compound also gave an inhibition at 250 µg/mL with Erythrocyte [4] of 66.7%. Besides, testing at 62.5 µg/mL with Erythrocyte [6] gave an inhibition of 65.1%. The concentration for a half-maximal effect (EC50) in assay [8] was 21.6 µg/mL (≈ 76.2 µM); in the assay on Erythrocyte [10], 21.4 µg/mL (≈ 75.5 µM); in assay [16] it was 14 µg/mL (≈ 49.4 µM); in assay [17], 8.45 µg/mL (≈ 29.8 µM). The same compound gave an inhibition at 125 µg/mL in the assay with Erythrocyte [9] of 65.9%. Further, in the assay on Erythrocyte [18], at 31.2 µg/mL the inhibition was 61.2%. In the assay on Erythrocyte [19], this compound returned an inhibition at 15.6 µg/mL of 43.4%.

As to `O=C1O[C@H]([C@@H](O)CO)C(O)=C1O` [ASCORBIC ACID], in the assay with Erythrocyte [21], at 1000 µg/mL the inhibition was 94.6%.
